The structures appear in SMILES notation. pIC50: −log10 of the molar value. Bounds are passed on as bounds.

One assay has as its target Cathepsin D (Homo sapiens, UniProt P07339). The assay can be described thus: Inhibition of human recombinant cathepsin-D expressed in baculovirus-infected insect sf9 cells using Ac- E-D(EDANS)-KPILFFRLG-K(Dabcyl)-E-Amid as substrate incubated for 1 hr prior to substrate addition measured after 1 hr by FRET-based enzymatic assay.
In the next assay the target is T1, Renin (Homo sapiens, UniProt P00797).
T1 sequence (P00797 whole entry): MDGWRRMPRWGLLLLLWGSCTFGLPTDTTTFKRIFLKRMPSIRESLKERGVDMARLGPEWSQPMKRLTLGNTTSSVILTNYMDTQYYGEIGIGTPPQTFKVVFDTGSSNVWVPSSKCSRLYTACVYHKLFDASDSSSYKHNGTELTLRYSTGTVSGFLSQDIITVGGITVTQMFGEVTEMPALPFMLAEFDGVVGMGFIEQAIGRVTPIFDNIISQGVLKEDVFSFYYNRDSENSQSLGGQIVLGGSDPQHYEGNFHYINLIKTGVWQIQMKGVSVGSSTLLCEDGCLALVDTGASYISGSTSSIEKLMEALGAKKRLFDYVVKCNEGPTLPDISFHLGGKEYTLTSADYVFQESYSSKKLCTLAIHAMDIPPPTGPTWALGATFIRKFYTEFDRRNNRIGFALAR
As to the kind of experiment: Inhibition of renin in human plasma using RE(EDANS)IHPFHLVIHTK(Dabcyl)R as substrate incubated for 1 hr prior to substrate addition measured after 2 hrs by FRET-based enzymatic assay. In outline: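 Renin activity measured in the presence of human plasma by FRET cleavage of the quenched peptide substrate. IC50 is the half-maximal inhibition.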

Chain of Cathepsin D (P07339 65-162 limits assumed): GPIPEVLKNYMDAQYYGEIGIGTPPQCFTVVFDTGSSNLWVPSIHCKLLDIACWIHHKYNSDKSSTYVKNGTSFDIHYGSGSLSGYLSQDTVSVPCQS
Chain of Cathepsin D (P07339 169-412 limits assumed): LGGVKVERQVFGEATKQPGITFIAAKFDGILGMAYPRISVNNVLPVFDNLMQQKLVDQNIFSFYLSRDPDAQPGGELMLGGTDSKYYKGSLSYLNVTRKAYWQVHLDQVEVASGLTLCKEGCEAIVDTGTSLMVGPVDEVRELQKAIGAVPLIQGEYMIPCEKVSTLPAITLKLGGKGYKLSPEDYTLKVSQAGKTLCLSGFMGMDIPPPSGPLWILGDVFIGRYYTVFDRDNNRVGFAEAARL

With `COCCCOc1cc(C(=O)N(C[C@@H]2CNC[C@H]2Cc2ccccc2)C(C)C)ccc1OC.Cl`, the values for the pIC50 at Cathepsin D and at Renin were below 4.52 and 6.52, respectively.

By pIC50 is commonly meant the negative decadic logarithm of the IC50, by convention in mol/L.

These data come from ChEMBL document CHEMBL2321868, “The discovery of novel potent trans-3,4-disubstituted pyrrolidine inhibitors of the human aspartic protease renin from in silico three-dimensional (3D) pharmacophore searches” (J Med Chem, 2013).
